Reference: ChEMBL document CHEMBL1154352, “Toll-like receptor 7 selective synthetic oligoribonucleotide agonists: synthesis and structure-activity relationship studies” (J Med Chem, 2009)
Active and inactive are the calls of the source. The rule behind the calls is not given here.

What was measured:
Mus musculus [1] = assay: Immunomodulatory activity in TLR9 knockout C57BL/6 mouse assessed as induction of IL12 release at 10 mg/kg, sc after 2 hrs by ELISA; assay type: functional, organism-based; parameters: dose 10 mg/kg
Outline: (§1)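 Male 8-week-old TLR9-/-, TLR7-/- or MyD88-/- mice on C57BL/6 background, n=3; single subcutaneous 10 mg/kg dose. Blood collected 2 h later by retro-orbital bleeding; serum IL-12 by ELISA.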

Mus musculus [2] = assay: Immunomodulatory activity in wild-type C57BL/6 mouse assessed as induction of IL12 release at 10 mg/kg, sc after 2 hrs by ELISA; assay type: functional, organism-based; parameters: dose 10 mg/kg
Outline: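 Female C57BL/6 wild-type mice, 5–8 weeks old, n=3; compounds given subcutaneously at 10 or 25 mg/kg. Retro-orbital blood at 2 h; serum cytokines by mouse Luminex multiplex or IL-12 ELISA.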

PBMC [3] = assay: Immunomodulatory activity in human PBMC assessed as induction of IP10 after 24 hrs; assay type: functional, cell-based
Outline: (§2)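 Human PBMCs plated at 5 × 10^6 cells/mL; compounds dissolved in PBS added at various concentrations, 37 °C for 24 h. Supernatant cytokines/chemokines quantified with human Luminex multiplex kit.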

PBMC [4] = assay: Immunomodulatory activity in human PBMC assessed as induction of IL1-beta after 24 hrs; assay type: functional, cell-based; outline: as §2
PBMC [5] = assay: Immunomodulatory activity in human PBMC assessed as induction of MIP1beta after 24 hrs; assay type: functional, cell-based; outline: as §2
Mus musculus [6] = assay: Immunomodulatory activity in TLR7 knockout C57BL/6 mouse assessed as induction of IL12 release at 10 mg/kg, sc after 2 hrs by ELISA; assay type: functional, organism-based; parameters: dose 10 mg/kg; outline: as §1
PBMC [7] = assay: Immunomodulatory activity in human PBMC assessed as induction of IL12 after 24 hrs; assay type: functional, cell-based; outline: as §2

Nc1ccn([C@@H]2O[C@H](COP(=O)(S)O[C@H]3[C@@H](O)[C@H](n4cnc5c(N)ncnc54)O[C@@H]3CO)[C@@H](OP(=O)(S)OC[C@H]3O[C@@H](n4ccc(=O)[nH]c4=O)[C@H](O)[C@@H]3OP(=O)(S)OC[C@H]3O[C@@H](n4ccc5c(=O)[nH]c(N)nc54)[C@H](O)[C@@H]3OP(=O)(S)OC[C@H]3O[C@@H](n4ccc(N)nc4=O)[C@H](O)[C@@H]3OP(=O)(S)OC[C@H]3O[C@@H](n4ccc5c(=O)[nH]c(N)nc54)[C@H](O)[C@@H]3OP(=O)(S)OC[C@H]3O[C@@H](n4cnc5c(N)ncnc54)[C@H](O)[C@@H]3OP(=O)(S)OC[C@H]3O[C@@H](n4ccc5c(=O)[nH]c(N)nc54)[C@H](O)[C@@H]3OP(=O)(S)OC[C@H]3O[C@@H](n4ccc(N)nc4=O)[C@H](O)[C@@H]3OP(=O)(S)OC[C@H]3O[C@@H](n4ccc(=O)[nH]c4=O)[C@H](O)[C@@H]3OP(=O)(S)OC[C@H]3O[C@@H](n4ccc(=O)[nH]c4=O)[C@H](O)[C@@H]3OP(=O)(S)OCC(O)COP(=O)(S)O[C@H]3[C@@H](O)[C@H](n4ccc(=O)[nH]c4=O)O[C@@H]3COP(=O)(S)O[C@H]3[C@@H](O)[C@H](n4ccc(=O)[nH]c4=O)O[C@@H]3COP(=O)(S)O[C@H]3[C@@H](O)[C@H](n4ccc(N)nc4=O)O[C@@H]3COP(=O)(S)O[C@H]3[C@@H](O)[C@H](n4ccc5c(=O)[nH]c(N)nc54)O[C@@H]3COP(=O)(S)O[C@H]3[C@@H](O)[C@H](n4cnc5c(N)ncnc54)O[C@@H]3COP(=O)(S)O[C@H]3[C@@H](O)[C@H](n4ccc5c(=O)[nH]c(N)nc54)O[C@@H]3COP(=O)(S)O[C@H]3[C@@H](O)[C@H](n4ccc(N)nc4=O)O[C@@H]3COP(=O)(S)O[C@H]3[C@@H](O)[C@H](n4ccc5c(=O)[nH]c(N)nc54)O[C@@H]3COP(=O)(S)O[C@H]3[C@@H](O)[C@H](n4ccc(=O)[nH]c4=O)O[C@@H]3COP(=O)(S)O[C@H]3[C@@H](O)[C@H](n4ccc(N)nc4=O)O[C@@H]3COP(=O)(S)O[C@H]3[C@@H](O)[C@H](n4cnc5c(N)ncnc54)O[C@@H]3CO)[C@H]2O)c(=O)n1 (some centres not stated)
Activity (Mus musculus [1]): Active
Activity (Mus musculus [2]): Active
Activity (PBMC [3]): Dose-dependent effect
Activity (PBMC [4]): Dose-dependent effect
Activity (PBMC [5]): Dose-dependent effect
Activity (Mus musculus [6]): inactive
Activity (PBMC [7]): Dose-dependent effect
